Results on 3 molecules are retold here after ChEMBL document CHEMBL1629596, “Antileishmanial activity of 1,3,4-thiadiazolium-2-aminide in mice infected with Leishmania amazonensis” (Antimicrob Agents Chemother, 2009).

In data set [1] the test system is Leishmania amazonensis. Description: Antileishmanial activity against Leishmania amazonensis infected in CBA/J mouse assessed as reduction of foot-pad thickness at 100 mg/kg/day, sc administered 4 weeks after infection 5 dose in a week for 4 weeks measured after 12 weeks. The data set is classed as functional, organism-based. A digest of the protocol:
(§1)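 Sc dosing started day 27 post-infection, 5 doses/week for 4 weeks. Controls got DMSO/PBS vehicle. Footpad swelling was followed to week 12 and recorded as infected-footpad thickness. Groups were seven mice, reported as mean with standard errors.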

Data set [2] has as its system Leishmania amazonensis. Description: Antileishmanial activity against Leishmania amazonensis infected in CBA/J mouse assessed as reduction of lesion size at 100 mg/kg/day, sc administered 4 weeks after infection 5 dose in a week for 4 weeks measured after 12 weeks. The class given is functional, organism-based. A digest of the protocol: as §1
In data set [3] the test system is Leishmania amazonensis. The data set is described as follows: Antileishmanial activity against Leishmania amazonensis infected in CBA/J mouse assessed as reduction of parasite loads in popliteal lymph nodes at 100 mg/kg/day, sc administered 4 weeks after infection 5 dose in a week for 4 weeks measured after 12 weeks. The data set is classed as functional, organism-based. The conditions noted are these: Popliteal lymph node. A digest of the protocol:
(§2)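 Mice were killed at week 12, 4 weeks after treatment ended. Popliteal lymph nodes and spleens were removed aseptically, weighed and homogenized in Schneider's medium + 10% fetal calf serum. Eight serial 1:10 dilutions were plated in triplicate and incubated at 26°C. Titer was the last dilution with ≥1 parasite by microscopy. Groups were seven mice.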

Data set [4] relates to Leishmania amazonensis. The data set is described as follows: Antileishmanial activity against Leishmania amazonensis infected in CBA/J mouse assessed as reduction of parasite loads in spleen at 100 mg/kg/day, sc administered 4 weeks after infection 5 dose in a week for 4 weeks measured after 12 weeks. The data set is classed as functional, organism-based. A digest of the protocol:
as §2

Data set [5] concerns Leishmania amazonensis. Description: Antileishmanial activity against Leishmania amazonensis infected in macrophages assessed as nitric oxide release. The data set is classed as functional, organism-based.
For data set [6], the system named is Leishmania amazonensis. The data set is described as follows: Antileishmanial activity against Leishmania amazonensis infected in CBA/J mouse assessed as reduction of lesion size at 24 mg/kg/day, sc administered 4 weeks after infection 5 dose in a week for 4 weeks measured after 12 weeks. The data set is classed as functional, organism-based. Put shortly: (§3)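 Infected footpad thickness measured as lesion size, followed to week 12 postinfection. Subcutaneous dosing in DMSO/PBS vehicle began 27 days after infection, 5 doses a week for 4 weeks; controls received vehicle alone. Groups of seven mice, mean ± SEM.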

The test system of data set [7] is Leishmania amazonensis. Description: Antileishmanial activity against Leishmania amazonensis infected in CBA/J mouse assessed as reduction of foot-pad thickness at 24 mg/kg/day, sc administered 4 weeks after infection 5 dose in a week for 4 weeks measured after 12 weeks. The class given is functional, organism-based. A digest of the protocol:
as §3

The subject of data set [8] is Mus musculus. The data set is described as follows: Toxicity in CBA/J mouse assessed as change in white blood cell count at 24 mg/kg/day, sc administered 5 doses a week for 4 weeks (reference value: 14 x 10^3 ul). The class given is organism-based. Also noted: route subcutaneous. The settings on record: in vivo, 672 h. A digest of the protocol: (§4)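 Uninfected mice dosed subcutaneously in DMSO/PBS, 5 doses/week; tail blood taken at week 4 of treatment. Total leukocytes counted in Neubauer chamber; lymphocyte, monocyte and neutrophil values given as percentages.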

The subject of data set [9] is Mus musculus. Description: Toxicity in CBA/J mouse assessed as change in lymphocytes count at 24 mg/kg/day, sc administered 5 doses a week for 4 weeks (reference value: 75%). The class given is organism-based. Also on record: route subcutaneous. The settings on record: in vivo, 672 h. Put shortly:
as §4

Data set [10] relates to Mus musculus. The data set is described as follows: Toxicity in CBA/J mouse assessed as change in monocytes count at 24 mg/kg/day, sc administered 5 doses a week for 4 weeks (reference value: 5%). Also on record: route subcutaneous. The settings on record: in vivo, 672 h. The class given is organism-based. Put shortly:
as §4

The test system of data set [11] is Mus musculus. Description: Toxicity in CBA/J mouse assessed as change in neutrophils count at 24 mg/kg/day, sc administered 5 doses a week for 4 weeks (reference value: 19%). The data set is classed as organism-based. The conditions noted are these: in vivo, 672 h. Also on record: route subcutaneous. Put shortly:
as §4

The test system of data set [12] is Mus musculus. Description: Toxicity in CBA/J mouse assessed as change in aspartate aminotransferase level at 24 mg/kg/day, sc administered 5 doses a week for 4 weeks (reference value: 51 +/- 6.8 U/ml). The class given is organism-based. Also noted: route subcutaneous. The settings on record: in vivo, 672 h.
For data set [13], the system named is Mus musculus. Description: Toxicity in CBA/J mouse assessed as change in alanine aminotransferase level at 24 mg/kg/day, sc administered 5 doses a week for 4 weeks (reference value: 52 +/- 6.2 U/ml). The data set is classed as organism-based. Also on record: route subcutaneous. The settings on record: in vivo, 672 h.
Data set [14] has as its system Mus musculus. The data set is described as follows: Toxicity in CBA/J mouse assessed as change in body weight at 24 mg/kg/day, sc administered 5 doses a week for 4 weeks (reference value: 25 g). The data set is classed as organism-based. Also on record: route subcutaneous. The conditions noted are these: in vivo, 672 h.
The test system of data set [15] is Leishmania amazonensis. Description: Antileishmanial activity against Leishmania amazonensis infected in CBA/J mouse assessed as reduction of parasite loads in popliteal lymph nodes at 24 mg/kg/day, sc administered 4 weeks after infection 5 dose in a week for 4 weeks measured after 12 weeks. The data set is classed as functional, organism-based. The conditions noted are these: Popliteal lymph node. A digest of the protocol: (§5)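 Week 12 postinfection (4 weeks after last dose): popliteal lymph nodes and spleens removed aseptically, weighed, homogenized in Schneider's medium + 10% FCS; eight 1:10 serial dilutions in triplicate, incubated at 26°C, read by inverted microscope; titer = last dilution with at least one parasite. Seven animals; subcutaneous dosing in DMSO/PBS, 5 doses/week for 4 weeks.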

Data set [16] relates to Leishmania amazonensis. The data set is described as follows: Antileishmanial activity against Leishmania amazonensis infected in CBA/J mouse assessed as reduction of parasite loads in spleen at 24 mg/kg/day, sc administered 4 weeks after infection 5 dose in a week for 4 weeks measured after 12 weeks. The data set is classed as functional, organism-based. Put shortly: as §5

Data set [17] relates to Leishmania amazonensis. Description: Antileishmanial activity against Leishmania amazonensis infected in CBA/J mouse assessed as reduction of foot-pad thickness at 22 mg/kg/day, sc administered 4 weeks after infection 5 dose in a week for 4 weeks measured after 12 weeks. The data set is classed as functional, organism-based. Put shortly:
as §3

Data set [18] deals with Mus musculus. Description: Toxicity in CBA/J mouse assessed as change in white blood cell count at 22 mg/kg/day, sc administered 5 doses a week for 4 weeks (reference value: 14 x 10^3 ul). The data set is classed as organism-based. Also noted: route subcutaneous. The conditions noted are these: in vivo, 672 h. Put shortly: as §4
Data set [19] deals with Mus musculus. Description: Toxicity in CBA/J mouse assessed as change in lymphocytes count at 22 mg/kg/day, sc administered 5 doses a week for 4 weeks (reference value: 75%). The class given is organism-based. Also noted: route subcutaneous. The conditions noted are these: in vivo, 672 h. A digest of the protocol: as §4
The subject of data set [20] is Mus musculus. The data set is described as follows: Toxicity in CBA/J mouse assessed as change in monocytes count at 22 mg/kg/day, sc administered 5 doses a week for 4 weeks (reference value: 5%). The class given is organism-based. Also on record: route subcutaneous. The conditions noted are these: in vivo, 672 h. Put shortly:
as §4

Data set [21] deals with Mus musculus. Description: Toxicity in CBA/J mouse assessed as change in neutrophils count at 22 mg/kg/day, sc administered 5 doses a week for 4 weeks (reference value: 19%). The data set is classed as organism-based. Also noted: route subcutaneous. The conditions noted are these: in vivo, 672 h. A digest of the protocol: as §4
Data set [22] concerns Mus musculus. The data set is described as follows: Toxicity in CBA/J mouse assessed as change in aspartate aminotransferase level at 22 mg/kg/day, sc administered 5 doses a week for 4 weeks (reference value: 51 +/- 6.8 U/ml). The data set is classed as organism-based. Also noted: route subcutaneous. The settings on record: in vivo, 672 h.
Data set [23] deals with Mus musculus. The data set is described as follows: Toxicity in CBA/J mouse assessed as change in alanine aminotransferase level at 22 mg/kg/day, sc administered 5 doses a week for 4 weeks (reference value: 52 +/- 6.2 U/ml). The class given is organism-based. Also on record: route subcutaneous. The conditions noted are these: in vivo, 672 h.
Data set [24] relates to Mus musculus. The data set is described as follows: Toxicity in CBA/J mouse assessed as change in body weight at 22 mg/kg/day, sc administered 5 doses a week for 4 weeks (reference value: 25 g). Also on record: route subcutaneous. The settings on record: in vivo, 672 h. The data set is classed as organism-based.
For data set [25], the system named is Leishmania amazonensis. The data set is described as follows: Antileishmanial activity against Leishmania amazonensis infected in CBA/J mouse assessed as reduction of parasite loads in popliteal lymph nodes at 22 mg/kg/day, sc administered 4 weeks after infection 5 dose in a week for 4 weeks measured after 12 weeks. The settings on record: Popliteal lymph node. The data set is classed as functional, organism-based. A digest of the protocol: as §5

Data set [26] has as its system Leishmania amazonensis. The data set is described as follows: Antileishmanial activity against Leishmania amazonensis infected in CBA/J mouse assessed as reduction of parasite loads in spleen at 22 mg/kg/day, sc administered 4 weeks after infection 5 dose in a week for 4 weeks measured after 12 weeks. The class given is functional, organism-based. A digest of the protocol:
as §5

Data set [27] deals with Leishmania amazonensis. The data set is described as follows: Antileishmanial activity against Leishmania amazonensis infected in CBA/J mouse assessed as increase of nitric oxide production in lymph node cells at 22 mg/kg/day, sc administered 4 weeks after infection 5 dose in a week for 4 weeks measured after 12 weeks. The data set is classed as functional, organism-based.

Active and inactive are the calls of the source. The rule behind the calls is not given here.

Take MEGLUMINE ANTIMONATE: the result in data set [1], in [3] and in data set [4] was Active. Besides, the outcome in data set [2] was inactive.

Regarding `C(=C\c1sc(Nc2ccccc2)n[n+]1-c1ccccc1)/c1ccccc1.[Cl-]`, the outcome in data set [5], in [7], in data set [15] and in [16] was Active. Moreover, in data set [6], the result was inactive. Moreover, the Activity is on record as 12 ×10³ /uL in [8]; 70% in data set [9]; 5% in data set [10]; 24% in data set [11]; 48 U/ml in data set [12]; 58 U/ml in [13]. The Activity in data set [14] was determined as 26 g.

For `COc1ccc(/C=C/c2sc(Nc3ccccc3)n[n+]2-c2ccccc2)cc1.[Cl-]`, the result in data set [5], in data set [17], in data set [25], in [26] and in [27] was Active. In addition, the Activity in data set [18] is 12 ×10³ /uL; in data set [19] it was 69%; in [20] it was 5%; in [21], 25%; in [22] it was 53 U/ml; in data set [23], 57 U/ml. For the same molecule, the Activity in data set [24] came out at 27 g.
